# Measurements pooled from the literature.
# Lines come from different studies, so protocols differ.
# Effect on: cell growth or viability
Compound,cell line,technique,time,notes,IC50
COc1cc2c3c(n(CCCNC(C)C)c(=O)c2cc1OC)-c1nc2c(cc1C3=O)OCO2,TC-32,MTS,72 h,,55 nM
COc1nc(NCc2cn(-c3ccc(NC(=O)c4ccc(C)cc4)cc3)nn2)nc(OC)n1,Caco-2,MTT,72 h,,751 nM
CC(C)Oc1ccc(S(=O)(=O)c2ccc(Oc3cc(OCC(N)=O)c(C(=O)C(Cl)Cl)cc3[N+](=O)[O-])cc2)cc1,NCI-H1650,MTT,72 h,,460 nM
CCCOc1nc(-c2cccc(O)c2)cc(-c2cc3cc(OC)ccc3nc2N2CCOCC2)c1C#N,Caco-2,MTT,72 h,,42.2 nM
COc1nc(NCc2cn(-c3ccc(NC(=O)c4ccc(Cl)cc4)cc3)nn2)nc(OC)n1,Caco-2,MTT,72 h,,620 nM
COc1cc2c3c(n(CCCn4ccnc4)c(=O)c2cc1OC)-c1nc2c(cc1C3=O)OCO2,TC-32,MTS,72 h,,127 nM
C=C(F)C(=O)N1CCN(c2nc(OC[C@@H]3CCCN3C)nc3c2CCN(c2cccc4cccc(Cl)c24)C3)C[C@@H]1CC#N,HCC44,ATP luminescence,,3D culture,3.82 nM
COc1nc(NCc2cn(-c3ccc(NC(=O)c4ccccc4)cc3)nn2)nc(OC)n1,Caco-2,MTT,72 h,,766 nM
CCOc1nc(-c2cccc(O)c2)cc(-c2cc3ccccc3nc2N2CCOCC2)c1C#N,Caco-2,MTT,72 h,,141 nM
COc1nc(NCc2cn(-c3ccc(C(N)=O)cc3)nn2)nc(OC)n1,Caco-2,MTT,72 h,,970 nM
C=CC(=O)N1CCN(c2nc(=O)n(-c3c(C)ccnc3C(C)C)c3nc(-c4c(O)cccc4F)c(F)cc23)[C@@H](C)C1,HCC44,ATP luminescence,,,> 10000 nM
N[C@H]1CC[C@H](N[C@@H]2C[C@H]2c2ccccc2)CC1,TC-32,resazurin,,,178000 nM
Nc1n[nH]c2nc(-c3cccc(O)c3)cc(-c3cc4cc(Cl)ccc4nc3N3CCOCC3)c12,Caco-2,MTT,72 h,,191 nM
COc1cccc2c1C(=O)c1c(O)c3c(c(O)c1C2=O)C[C@@](O)(C(=O)CO)C[C@@H]3O[C@H]1C[C@H](N)[C@H](O)[C@H](C)O1,Caco-2,MTT,72 h,,1010 nM
CCCOc1nc(-c2cccc(O)c2)cc(-c2cc3ccccc3nc2N2CCOCC2)c1C#N,Caco-2,MTT,72 h,,130 nM
CC(C)c1ccccc1[C@@H]1CCCN1C1CC2(CCN(c3ccc(C(=O)NS(=O)(=O)c4ccc(NC[C@H]5CC[C@](C)(O)CC5)c([N+](=O)[O-])c4)c(Oc4cnc5[nH]ccc5c4)c3)CC2)C1,SU-DHL-4,ATP luminescence,48 h,,2.7 nM
